pKi: −log10 of the molar value.

This assay addresses T1, Thermolysin (Bacillus thermoproteolyticus, UniProt P00800).
T1 sequence (P00800 whole entry): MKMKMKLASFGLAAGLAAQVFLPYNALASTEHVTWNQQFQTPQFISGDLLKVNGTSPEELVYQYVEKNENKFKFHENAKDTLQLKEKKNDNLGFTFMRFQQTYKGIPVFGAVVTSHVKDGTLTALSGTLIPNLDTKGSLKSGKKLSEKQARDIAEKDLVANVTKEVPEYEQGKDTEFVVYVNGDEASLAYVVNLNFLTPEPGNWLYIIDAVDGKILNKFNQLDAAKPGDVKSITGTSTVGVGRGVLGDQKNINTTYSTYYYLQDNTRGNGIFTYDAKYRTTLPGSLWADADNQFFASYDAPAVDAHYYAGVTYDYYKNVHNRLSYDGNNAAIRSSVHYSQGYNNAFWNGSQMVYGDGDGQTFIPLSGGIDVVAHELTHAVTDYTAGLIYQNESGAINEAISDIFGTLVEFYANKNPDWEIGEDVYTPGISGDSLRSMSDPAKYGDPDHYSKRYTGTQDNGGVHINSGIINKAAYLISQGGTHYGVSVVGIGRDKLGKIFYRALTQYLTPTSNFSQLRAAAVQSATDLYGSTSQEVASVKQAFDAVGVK
As to the kind of experiment: Inhibition of Bacillus thermoproteolyticus TLN using 2-furanacryloyl-Gly-Leu-NH2 substrate by biochemical assay. An outline of the steps:
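Read photometrically at 345 nm, 25.0 ± 0.2 °C, in 0.05 M Tris with 0.02 M CaCl2, 2.5 M NaBr, 1.25% DMF, pH 7.3. Final enzyme ~8 nM (stock quantified by A280). Inhibitor spanned 0.5Ki–10Ki. IC50 from υ0/υi vs [I] plots (Ki above 30 nM) or Henderson plots (below). Ki via Cheng-Prusoff (Km 3.9 ± 0.6 mM), averaged over at least three determinations.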
Take `C[C@H](NP(=O)(O)CNC(=O)OCc1ccccc1)C(=O)NCCc1ccccc1`: the pKi – broadly, the Ki on a negative log10 scale, so that one unit is a factor of ten – was 4.34.

As for `CC(C)CCNC(=O)[C@H](C)NP(=O)(O)CNC(=O)OCc1ccccc1`, the pKi is 4.71.

Consider `CC[C@H](NP(=O)(O)CNC(=O)OCc1ccccc1)C(=O)NCCC(C)C`, for which the pKi was 5.71.

Take `CCC[C@H](NP(=O)(O)CNC(=O)OCc1ccccc1)C(=O)NCCC(C)C`: the pKi is 6.66.

The compound `CC(C)CCNC(=O)[C@H](CC(C)C)NP(=O)(O)CNC(=O)OCc1ccccc1` showed a pKi of 7.16.

`CC(C)C[C@H](NC(=O)[C@H](C)NP(=O)(O)CNC(=O)OCc1ccccc1)C(=O)O` showed a pKi of 5.23.

For `CC[C@H](NP(=O)(O)CNC(=O)OCc1ccccc1)C(=O)N[C@@H](CC(C)C)C(=O)O`, the pKi was 6.22.

Turning to `CCC[C@H](NP(=O)(O)CNC(=O)OCc1ccccc1)C(=O)N[C@@H](CC(C)C)C(=O)O`, the negative-log Ki (pKi) was 7.54.

For `CC(C)C[C@H](NC(=O)[C@H](CC(C)C)NP(=O)(O)CNC(=O)OCc1ccccc1)C(=O)O`, the pKi is 8.00.

With `CCCNC(=O)[C@H](CC(C)C)NP(=O)(O)CNC(=O)OCc1ccccc1`, the pKi is 7.22.

`CCCCNC(=O)[C@H](CC(C)C)NP(=O)(O)CNC(=O)OCc1ccccc1` had a negative-log Ki (pKi) of 7.17.

The compound `CCCCCNC(=O)[C@H](CC(C)C)NP(=O)(O)CNC(=O)OCc1ccccc1` had a pKi of 7.23.

As for `CC(C)CNC(=O)[C@H](CC(C)C)NP(=O)(O)CNC(=O)OCc1ccccc1`, the pKi was 7.43.

Compound `CC(C)C[C@H](NP(=O)(O)CNC(=O)OCc1ccccc1)C(=O)NCC(C)(C)C` showed a negative-log Ki (pKi) of 7.00.

As to `CCC(C)CNC(=O)[C@H](CC(C)C)NP(=O)(O)CNC(=O)OCc1ccccc1` (some centres undefined), the pKi is 7.59.

For `CC(C)C[C@H](NP(=O)(O)CNC(=O)OCc1ccccc1)C(=O)NCCC(C)(C)C`, the pKi was 7.37.

Turning to `CC(C)C[C@H](NP(=O)(O)CNC(=O)OCc1ccccc1)C(=O)NCCc1ccccc1`, the pKi is 6.53.

As to `CC(C)C[C@H](NP(=O)(O)CNC(=O)OCc1ccccc1)C(=O)NCCc1cccs1`, the pKi was 6.72.

`CC[C@H](NC(=O)[C@H](CC(C)C)NP(=O)(O)CNC(=O)OCc1ccccc1)C(=O)O` had a pKi of 8.31.

On to `CCC[C@H](NC(=O)[C@H](CC(C)C)NP(=O)(O)CNC(=O)OCc1ccccc1)C(=O)O`, for which the pKi was 8.26.

The compound `CCCC[C@H](NC(=O)[C@H](CC(C)C)NP(=O)(O)CNC(=O)OCc1ccccc1)C(=O)O` showed a pKi of 8.28.

The compound `CC(C)C[C@H](NP(=O)(O)CNC(=O)OCc1ccccc1)C(=O)N[C@H](C(=O)O)C(C)C` showed a pKi of 8.24.

In the case of `CC(C)C[C@H](NP(=O)(O)CNC(=O)OCc1ccccc1)C(=O)N[C@H](C(=O)O)C(C)(C)C`, the pKi was 7.51.

The compound `CCC(C)[C@H](NC(=O)[C@H](CC(C)C)NP(=O)(O)CNC(=O)OCc1ccccc1)C(=O)O` (some centres undefined) showed a pKi of 7.92.

The compound `CC(C)C[C@H](NP(=O)(O)CNC(=O)OCc1ccccc1)C(=O)N[C@@H](CC(C)(C)C)C(=O)O` had a pKi of 7.40.

As for `CC(C)C[C@H](NP(=O)(O)CNC(=O)OCc1ccccc1)C(=O)N[C@@H](Cc1cccs1)C(=O)O`, the pKi was 7.62.

On to `CNC(=O)[C@H](C)NP(=O)(O)CNC(=O)OCc1ccccc1`, for which the pKi is 3.73.

As to `CCNC(=O)[C@H](C)NP(=O)(O)CNC(=O)OCc1ccccc1`, the pKi was 4.25.

`CCCNC(=O)[C@H](C)NP(=O)(O)CNC(=O)OCc1ccccc1` gave a pKi of 4.91.

In turn, `C[C@H](NP(=O)(O)CNC(=O)OCc1ccccc1)C(=O)NCC(=O)O` had a pKi of 3.72.

`C[C@H](NC(=O)[C@H](C)NP(=O)(O)CNC(=O)OCc1ccccc1)C(=O)O` gave a pKi of 5.14.

On to `CC[C@H](NC(=O)[C@H](C)NP(=O)(O)CNC(=O)OCc1ccccc1)C(=O)O`, for which the pKi is 5.86.

`C[C@H](NP(=O)(O)CNC(=O)OCc1ccccc1)C(=O)N[C@@H](Cc1ccccc1)C(=O)O` had a pKi of 4.51.

As for `CC(C)C[C@H](NP(=O)(O)CNC(=O)OCc1ccccc1)C(=O)N[C@@H](Cc1ccccc1)C(=O)O`, the pKi is 7.27.

(Values after ChEMBL document CHEMBL3407486, “Additivity or cooperativity: which model can predict the influence of simultaneous incorporation of two or more functionalities in a ligand molecule?” (Eur J Med Chem, 2015).)
